Experimental data of several laboratories.
Effect on: cell growth or viability

CC[C@H](C)[C@H](NC(=O)[C@H](CO)NC(=O)[C@H](CO)NC(=O)[C@H](Cc1ccccc1)NC(=O)CN)C(=O)N[C@@H](Cc1ccccc1)C(=O)N[C@@H](CCCCNC(=N)N)C(=O)NCC(=O)N[C@H](C(=O)N[C@@H](C)C(=O)N[C@@H](CCCCNC(=N)N)C(=O)N[C@@H](Cc1ccccc1)C(=O)N[C@@H](C)C(=O)N[C@@H](CO)C(=O)N[C@@H](CCCCNC(=N)N)C(=O)NCC(=O)N[C@@H](CC(C)C)C(=O)NCC(=O)N[C@@H](CCCCNC(=N)N)C(N)=O)C(C)C
IC50 (HEK293; MTT): > 100 µM

[C-]#[O+].[C-]#[O+].[C-]#[O+].[C-]#[O+].[C-]#[O+].[C-]#[O+].[C-]#[O+].[C-]#[O+].[C-]#[O+].[C-]#[O+].[Mn].[Mn]
IC50 (HEK293; MTT; 48 h): 5.44 µM

N.N.[Cl][Pt][Cl]
IC50 (KARPAS-422; ATP luminescence; 72 h): 7.16 µM

Cc1ncsc1-c1ccc([C@H](C)NC(=O)[C@@H]2C[C@@H](O)CN2C(=O)[C@@H](c2cc(N3CCC(CN4CCC(OC5CC(Oc6cc(N7C8CCC7CN(c7cc(-c9ccccc9O)nnc7N)C8)ccn6)C5)CC4)CC3)no2)C(C)C)cc1 (some centres unmarked)
IC50 (HCC515; ATP luminescence; 7 days): 0.0529 µM

CC(C)C[C@H](NC(=O)[C@H](CO)NC(=O)[C@H](CO)NC(=O)CNC(=O)[C@@H]1CCCN1C(=O)[C@H](Cc1ccc(O)cc1)NC(=O)[C@H](CC(C)C)NC(=O)[C@H](CO)NC(=O)[C@H](CS)NC(=O)[C@H](CC(C)C)NC(=O)[C@@H](N)CC(C)C)C(=O)O
IC50 (NCI-H1975; MTT; 72 h): > 100 µM

N.N.[Cl][Pt][Cl]
IC50 (HEK293; MTT; 48 h): 17.6 µM

CC[C@H](C)[C@H](NC(=O)CN)C(=O)NCC(=O)N[C@@H](C)C(=O)N[C@H](C(=O)N[C@@H](CC(C)C)C(=O)N[C@@H](CCCCN)C(=O)N[C@H](C(=O)N[C@@H](CC(C)C)C(=O)N[C@H](C(=O)N[C@H](C(=O)NCC(=O)N[C@@H](CC(C)C)C(=O)N1CCC[C@H]1C(=O)N[C@@H](C)C(=O)N[C@@H](CC(C)C)C(=O)N[C@H](C(=O)N[C@@H](CO)C(=O)N[C@@H](Cc1c[nH]c2ccccc12)C(=O)N[C@H](C(=O)N[C@@H](CCCCN)C(=O)N[C@@H](CCCNC(=N)N)C(=O)N[C@@H](CCCCN)C(=O)N[C@@H](CCCNC(=N)N)C(=O)N[C@@H](CCC(N)=O)C(=O)N[C@@H](CCC(N)=O)C(N)=O)[C@@H](C)CC)[C@@H](C)CC)[C@@H](C)O)[C@@H](C)O)C(C)C)C(C)C
IC50 (HEK293; MTT; 24 h): 4.66 µM

C[C@H](NC(=O)[C@H](Cc1c[nH]c2ccccc12)NC(=O)CNC(=O)[C@H](CCCNC(=N)N)NC(=O)[C@H](Cc1c[nH]c2ccccc12)NC(=O)[C@H](Cc1c[nH]c2ccccc12)NC(=O)[C@H](CO)NC(=O)[C@H](CO)NC(=O)[C@H](Cc1c[nH]c2ccccc12)NC(=O)CN)C(=O)N[C@@H](CCCCN)C(=O)N[C@@H](Cc1c[nH]c2ccccc12)C(=O)N[C@@H](C)C(=O)N[C@@H](CO)C(=O)N[C@@H](CCCCN)C(=O)NCC(=O)N[C@@H](Cc1c[nH]c2ccccc12)C(=O)NCC(=O)N[C@@H](CCCCN)C(N)=O
IC50 (HEK293; MTT): 34.1 µM
